From ChEMBL document CHEMBL1949509, “Fluorinated dual antithrombotic compounds based on 1,4-benzoxazine scaffold” (Eur J Med Chem, 2012) come the findings set out here.

In assay [1] the target is Integrin alpha-IIb/beta-3 (Homo sapiens, UniProt P05106+P08514). Kind of assay: Displacement of biotinylated fibrinogen from human alpha2b-beta3 receptor after 2 hrs by chemiluminescence assay. The assay is classed as protein-complex assay.
Assay [2] has as its target Integrin alpha-V/beta-3 (Homo sapiens, UniProt P05106+P06756). Kind of assay: Displacement of biotinylated fibrinogen from human […] receptor after 2 hrs by chemiluminescence assay. It counts as protein-complex assay.
Assay [3] addresses Coagulation factor X (Homo sapiens, UniProt P00742). As to the kind of experiment: Inhibition of factor 10a using S-2222 as substrate preincubated for 15 mins prior substrate addition measured for every 10 secs by spectrophotometry. The gist of the method: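 Amidolytic chromogenic assay. Factor Xa at 1 mBAEEE/mL final with S-2222 at […] final. Inhibitor at three concentrations, diluted from 10 mmol/L DMSO stock, preincubated with enzyme in HBSA buffer for 15 min at 25 °C. A405 read every 10 s. Run in triplicate. Ki by Cheng–Prusoff from initial linear rates, averaged over concentration combinations.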

A short description of assay [4]: Selectivity ratio of Ki for trypsin to Ki for thrombin. A digest of the protocol:
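Trypsin at 0.5 nkat/mL with S-2222 at 50 and 100; thrombin at 0.5 NIH E/mL with S-2238 at […]. Triplicates, three inhibitor concentrations.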

Assay [5] addresses Prothrombin (Homo sapiens, UniProt P00734).
A short description of assay [6]: Selectivity ratio of Ki for factor 10a to Ki for thrombin. A digest of the protocol:
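Factor Xa at 1 mBAEEE/mL with S-2222 at 100 and 200; thrombin at 0.5 NIH E/mL with S-2238 at […]. Triplicates, three inhibitor concentrations.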

Integrin alpha-V/beta-3, sequence (P05106 27-788 limits assumed): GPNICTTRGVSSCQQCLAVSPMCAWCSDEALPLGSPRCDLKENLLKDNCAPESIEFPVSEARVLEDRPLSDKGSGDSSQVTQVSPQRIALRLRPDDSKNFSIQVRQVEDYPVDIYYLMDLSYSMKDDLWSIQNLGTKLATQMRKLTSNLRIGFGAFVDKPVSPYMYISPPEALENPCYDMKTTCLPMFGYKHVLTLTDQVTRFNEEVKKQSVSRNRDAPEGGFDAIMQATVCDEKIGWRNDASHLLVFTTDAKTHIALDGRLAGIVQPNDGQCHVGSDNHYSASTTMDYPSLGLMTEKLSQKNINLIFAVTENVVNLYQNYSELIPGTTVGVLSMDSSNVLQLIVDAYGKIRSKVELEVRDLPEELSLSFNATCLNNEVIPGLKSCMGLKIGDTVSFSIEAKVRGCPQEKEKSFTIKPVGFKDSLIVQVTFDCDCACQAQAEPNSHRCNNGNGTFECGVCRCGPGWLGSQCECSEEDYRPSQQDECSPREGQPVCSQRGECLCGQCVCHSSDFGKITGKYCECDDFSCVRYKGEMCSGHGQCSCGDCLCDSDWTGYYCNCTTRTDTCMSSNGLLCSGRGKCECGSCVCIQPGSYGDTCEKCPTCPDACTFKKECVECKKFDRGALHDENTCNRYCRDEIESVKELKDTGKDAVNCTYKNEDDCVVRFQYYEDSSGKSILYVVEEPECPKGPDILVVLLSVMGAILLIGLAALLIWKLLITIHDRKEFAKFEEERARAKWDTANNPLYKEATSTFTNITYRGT
Integrin alpha-V/beta-3, sequence (P06756 31-889 limits assumed): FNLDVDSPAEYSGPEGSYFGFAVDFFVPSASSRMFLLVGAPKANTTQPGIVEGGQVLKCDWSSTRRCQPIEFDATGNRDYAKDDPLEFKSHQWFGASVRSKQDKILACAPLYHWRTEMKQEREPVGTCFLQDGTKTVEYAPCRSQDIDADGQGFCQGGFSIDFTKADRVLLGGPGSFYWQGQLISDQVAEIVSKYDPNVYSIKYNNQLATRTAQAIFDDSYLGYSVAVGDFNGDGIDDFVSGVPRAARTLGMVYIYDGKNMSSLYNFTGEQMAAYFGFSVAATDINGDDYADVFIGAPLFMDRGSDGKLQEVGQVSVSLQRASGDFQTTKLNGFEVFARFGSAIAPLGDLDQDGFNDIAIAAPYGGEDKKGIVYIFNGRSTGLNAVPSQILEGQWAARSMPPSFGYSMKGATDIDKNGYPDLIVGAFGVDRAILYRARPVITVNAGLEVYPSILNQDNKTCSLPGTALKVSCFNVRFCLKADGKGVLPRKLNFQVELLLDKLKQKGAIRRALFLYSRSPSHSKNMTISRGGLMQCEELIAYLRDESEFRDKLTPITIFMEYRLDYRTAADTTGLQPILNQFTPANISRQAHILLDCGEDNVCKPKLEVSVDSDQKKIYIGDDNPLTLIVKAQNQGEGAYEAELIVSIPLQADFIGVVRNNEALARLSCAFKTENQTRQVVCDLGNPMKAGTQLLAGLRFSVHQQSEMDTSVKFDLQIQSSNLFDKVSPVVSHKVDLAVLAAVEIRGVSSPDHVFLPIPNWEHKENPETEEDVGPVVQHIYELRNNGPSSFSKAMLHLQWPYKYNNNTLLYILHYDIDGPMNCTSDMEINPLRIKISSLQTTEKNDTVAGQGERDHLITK
Integrin alpha-V/beta-3, sequence (P06756 891-1048 limits assumed): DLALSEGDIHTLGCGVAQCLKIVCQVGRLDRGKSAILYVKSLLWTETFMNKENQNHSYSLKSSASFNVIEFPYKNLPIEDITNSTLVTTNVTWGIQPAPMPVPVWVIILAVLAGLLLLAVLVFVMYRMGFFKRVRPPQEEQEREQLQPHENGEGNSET
Integrin alpha-IIb/beta-3, sequence (P05106 27-788 limits assumed): as the sequence (P05106 27-788 limits assumed) above
Integrin alpha-IIb/beta-3, sequence (P08514 32-887 limits assumed): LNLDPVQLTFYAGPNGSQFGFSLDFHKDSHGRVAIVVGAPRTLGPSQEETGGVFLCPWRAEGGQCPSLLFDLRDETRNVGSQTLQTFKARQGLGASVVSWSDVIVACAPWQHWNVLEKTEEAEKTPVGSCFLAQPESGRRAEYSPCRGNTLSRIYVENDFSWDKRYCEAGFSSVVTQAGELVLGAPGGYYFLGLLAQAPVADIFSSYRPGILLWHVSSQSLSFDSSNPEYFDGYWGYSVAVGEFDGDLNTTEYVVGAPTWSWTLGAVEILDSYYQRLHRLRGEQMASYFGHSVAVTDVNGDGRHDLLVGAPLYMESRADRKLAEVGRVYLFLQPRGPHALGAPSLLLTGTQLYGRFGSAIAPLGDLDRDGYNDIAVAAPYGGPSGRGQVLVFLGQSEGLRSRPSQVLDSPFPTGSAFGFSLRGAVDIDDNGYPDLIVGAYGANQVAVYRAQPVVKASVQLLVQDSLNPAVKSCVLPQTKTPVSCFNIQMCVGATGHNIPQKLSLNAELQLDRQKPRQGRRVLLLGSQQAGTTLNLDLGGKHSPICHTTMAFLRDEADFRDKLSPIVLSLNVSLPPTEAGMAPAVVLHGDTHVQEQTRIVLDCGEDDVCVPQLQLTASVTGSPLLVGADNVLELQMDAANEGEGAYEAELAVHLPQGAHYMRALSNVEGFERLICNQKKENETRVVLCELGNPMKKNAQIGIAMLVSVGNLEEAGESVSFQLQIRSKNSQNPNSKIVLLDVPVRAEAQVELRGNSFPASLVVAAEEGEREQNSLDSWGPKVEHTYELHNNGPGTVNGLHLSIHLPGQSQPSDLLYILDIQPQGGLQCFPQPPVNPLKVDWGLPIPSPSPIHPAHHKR
Integrin alpha-IIb/beta-3, sequence (P08514 891-1039 limits assumed): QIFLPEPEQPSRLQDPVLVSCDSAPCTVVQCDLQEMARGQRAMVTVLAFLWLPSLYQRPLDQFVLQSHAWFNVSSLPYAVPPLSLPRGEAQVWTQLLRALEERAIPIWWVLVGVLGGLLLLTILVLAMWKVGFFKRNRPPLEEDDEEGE
Coagulation factor X, sequence (P00742 41-179 limits assumed): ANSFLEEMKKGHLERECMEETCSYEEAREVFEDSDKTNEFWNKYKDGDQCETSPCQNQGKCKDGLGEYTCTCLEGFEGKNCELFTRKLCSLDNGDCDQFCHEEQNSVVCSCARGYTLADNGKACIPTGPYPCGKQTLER
Coagulation factor X, sequence (P00742 235-488 limits assumed): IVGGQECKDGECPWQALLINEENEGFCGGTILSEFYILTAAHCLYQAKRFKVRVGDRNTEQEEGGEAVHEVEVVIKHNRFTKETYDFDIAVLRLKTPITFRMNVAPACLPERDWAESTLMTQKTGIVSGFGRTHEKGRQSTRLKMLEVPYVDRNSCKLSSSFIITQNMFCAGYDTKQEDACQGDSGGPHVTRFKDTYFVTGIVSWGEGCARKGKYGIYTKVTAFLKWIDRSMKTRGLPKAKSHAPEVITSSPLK

On to `CN1CC(C)(COc2ccc(C(=N)N)cc2)Oc2ccc(N(Cc3cc(F)cc(F)c3)C(=O)C(=O)O)cc21` (configuration not stated), for which the IC50 in assay [1] is 3.4 µM; in assay [2], over 100 µM. Also, in assay [3], the Ki amounted to 14 µM.

On to `CN1CC(C)(COc2ccc(C(=N)N)cc2)Oc2cc(N(CC(=O)O)Cc3cccc(F)c3)ccc21` (configuration not stated), for which the IC50 was 60 µM in assay [1] and over 100 µM in assay [2]. Moreover, the Ratio Ki in assay [4] worked out at 5. In addition, the Ki was found to be 0.32 µM in assay [5] and 6.6 µM in assay [3].

For the molecule `CN1CC(C)(COc2ccc(C(=N)N)cc2)Oc2ccc(N(CC(=O)O)Cc3ccc(F)cc3)cc21` (configuration not stated), the IC50 in assay [1] is 2 µM; in assay [2], over 100 µM. In addition, the Ki came out at 0.75 µM in assay [5] and 7.7 µM in assay [3].

As to `CN1CC(C)(COc2ccc(C(=N)N)cc2)Oc2ccc(N(Cc3ccccc3)C(=O)C(=O)O)cc21` (configuration not stated), the results for the IC50 in assay [1] and in assay [2] were 2.8 µM and over 100 µM, respectively.

In the case of `CCOC(=O)CN(Cc1ccc(F)c(F)c1)c1ccc2c(c1)N(C)CC(C)(COc1ccc(C(=N)N)cc1)O2` (configuration not stated), the IC50 in assay [1] and in assay [2] was over 100 µM in each case. The Ki in assay [5] was found to be 0.83 µM; in assay [3], 8 µM.

`CCOC(=O)CN(Cc1ccccc1)c1ccc2c(c1)OC(C)(COc1ccc(C(=N)N)cc1)CN2C` (configuration not stated): the IC50 in assay [1] was 28 µM; in assay [2], over 100 µM. Affinity in assay [5] was put at a Ki of 0.32 µM.

As for `CCOC(=O)C(=O)N(Cc1cc(F)cc(F)c1)c1ccc2c(c1)N(C)CC(C)(COc1ccc(C(=N)N)cc1)O2` (configuration not stated), the IC50 in assay [1] and in assay [2] was over 100 µM in each case. The same molecule registered a Ki in assay [3] of 6 µM.

Consider `CCOC(=O)CN(Cc1ccc(F)cc1)c1ccc2c(c1)OC(C)(COc1ccc(C(=N)N)cc1)CN2C` (configuration not stated), for which the IC50 in assay [1] and in assay [2] was over 100 µM each time. For the same molecule, the Ki in assay [5] came out at 0.36 µM; in assay [3], 1.6 µM.

Consider `CN1CC(C)(COc2ccc(C(=N)N)cc2)Oc2ccc(N(Cc3cccc(F)c3)C(=O)C(=O)O)cc21` (configuration not stated), for which the IC50 in assay [1] is 2.2 µM; in assay [2], over 100 µM. This molecule also had a Ki in assay [3] of 18 µM.

`CN1CC(C)(COc2ccc(C(=N)N)cc2)Oc2cc(N(Cc3ccc(F)c(F)c3)C(=O)C(=O)O)ccc21` (configuration not stated): the IC50 in assay [1] was 31 µM; in assay [2], over 100 µM. In assay [3], this molecule showed a Ki of 3.6 µM.

Regarding `CCOC(=O)C(=O)N(Cc1ccccc1)c1ccc2c(c1)N(C)CC(C)(COc1ccc(C(=N)N)cc1)O2` (configuration not stated), the half-maximal inhibitory concentration (IC50) in assay [1] is 49 µM; in assay [2], over 100 µM.

As for `CN1CC(C)(COc2ccc(C(=N)N)cc2)Oc2cc(N(Cc3ccccc3)C(=O)C(=O)O)ccc21` (configuration not stated), the IC50 was 39 µM in assay [1] and over 100 µM in assay [2].

As to `CCOC(=O)C(=O)N(Cc1ccc(F)c(F)c1)c1ccc2c(c1)N(C)CC(C)(COc1ccc(C(=N)N)cc1)O2` (configuration not stated), the IC50 in assay [1] and in assay [2] was over 100 µM in each case. Besides, the Ki in assay [3] was 4.7 µM.

For `CCOC(=O)C(=O)N(Cc1ccccc1)c1ccc2c(c1)OC(C)(COc1ccc(C(=N)N)cc1)CN2C` (configuration not stated), the IC50 in assay [1] is 52 µM; in assay [2] it was over 100 µM.

In the case of `CCOC(=O)CN(Cc1ccc(F)cc1)c1ccc2c(c1)N(C)CC(C)(COc1ccc(C(=N)N)cc1)O2` (configuration not stated), the IC50 in assay [1] and in assay [2] was over 100 µM each time. Besides, the Ki amounted to 0.72 µM in assay [5] and 6.66 µM in assay [3].

With `CN1CC(C)(COc2ccc(C(=N)N)cc2)Oc2ccc(N(CC(=O)O)Cc3cc(F)cc(F)c3)cc21` (configuration not stated), the IC50 is 2.5 µM in assay [1] and over 100 µM in assay [2]. The results for the Ki in assay [5] and in assay [3] were 0.76 µM and 9.8 µM, respectively.

Turning to `CCOC(=O)C(=O)N(Cc1ccc(F)cc1)c1ccc2c(c1)N(C)CC(C)(COc1ccc(C(=N)N)cc1)O2` (configuration not stated), the IC50 in assay [1] was over 10 µM; in assay [2], over 100 µM. Moreover, the inhibition constant (Ki) in assay [3] was 5.49 µM.

In the case of `CCOC(=O)CN(Cc1cccc(F)c1)c1ccc2c(c1)OC(C)(COc1ccc(C(=N)N)cc1)CN2C` (configuration not stated), the IC50 in assay [1] and in assay [2] was over 100 µM in each case. The same molecule registered a Ki in assay [3] of 1.2 µM.

Turning to `CN1CC(C)(COc2ccc(C(=N)N)cc2)Oc2cc(N(CC(=O)O)Cc3cc(F)cc(F)c3)ccc21` (configuration not stated), the IC50 in assay [1] was 45 µM; in assay [2] it was over 100 µM. Moreover, the Ratio Ki in assay [4] was determined as 6.5; in assay [6], 20. The Ki in assay [5] is 0.2 µM; in assay [3], 4 µM.

With `CN1CC(C)(COc2ccc(C(=N)N)cc2)Oc2cc(N(Cc3ccc(F)cc3)C(=O)C(=O)O)ccc21` (configuration not stated), the IC50 in assay [1] was 34 µM; in assay [2], over 100 µM. Moreover, the affinity in assay [3], expressed as Ki, was 7.7 µM.

Consider `CCOC(=O)C(=O)N(Cc1cc(F)cc(F)c1)c1ccc2c(c1)OC(C)(COc1ccc(C(=N)N)cc1)CN2C` (configuration not stated), for which the IC50 in assay [1] and in assay [2] was over 100 µM throughout. Moreover, the results for the Ki in assay [5] and in assay [3] were 0.018 µM and 0.79 µM, respectively.

Turning to `CCOC(=O)CN(Cc1ccccc1)c1ccc2c(c1)N(C)CC(C)(COc1ccc(C(=N)N)cc1)O2` (configuration not stated), the IC50 was 54 µM in assay [1] and over 100 µM in assay [2].

`CN1CC(C)(COc2ccc(C(=N)N)cc2)Oc2ccc(N(CC(=O)O)Cc3ccc(F)c(F)c3)cc21` (configuration not stated): the IC50 in assay [1] is 1.1 µM; in assay [2] it was over 100 µM. In addition, the values for the Ratio Ki in assay [4] and in assay [6] were 1.7 and 20, respectively. Further, the Ki in assay [5] came to 0.33 µM; in assay [3], 6.5 µM.

In the case of `CN1CC(C)(COc2ccc(C(=N)N)cc2)Oc2ccc(N(CC(=O)O)Cc3cccc(F)c3)cc21` (configuration not stated), the IC50 in assay [1] was 1.5 µM; in assay [2] it was over 100 µM. The Ki turned out to be 0.67 µM in assay [5] and 7.6 µM in assay [3].

With `CN1CC(C)(COc2ccc(C(=N)N)cc2)Oc2ccc(N(Cc3ccc(F)c(F)c3)C(=O)C(=O)O)cc21` (configuration not stated), the IC50 in assay [1] is 2.5 µM; in assay [2], over 100 µM. The molecule further had a Ki in assay [3] of 14 µM.

As for `CCOC(=O)C(=O)N(Cc1cccc(F)c1)c1ccc2c(c1)OC(C)(COc1ccc(C(=N)N)cc1)CN2C` (configuration not stated), the IC50 in assay [1] and in assay [2] was over 100 µM in each case. Moreover, the Ki in assay [5] turned out to be 0.019 µM; in assay [3] it was 1.6 µM.

`CCOC(=O)CN(Cc1cc(F)cc(F)c1)c1ccc2c(c1)OC(C)(COc1ccc(C(=N)N)cc1)CN2C` (configuration not stated): the IC50 in assay [1] and in assay [2] was over 100 µM throughout. In addition, the affinity in assay [3] corresponds to a Ki of 15 µM.

In the case of `CCOC(=O)C(=O)N(Cc1ccc(F)c(F)c1)c1ccc2c(c1)OC(C)(COc1ccc(C(=N)N)cc1)CN2C` (configuration not stated), the IC50 in assay [1] and in assay [2] was over 100 µM in each case. The results for the Ki in assay [5] and in assay [3] were 0.028 µM and 1.6 µM, respectively.

On to `CCOC(=O)CN(Cc1cc(F)cc(F)c1)c1ccc2c(c1)N(C)CC(C)(COc1ccc(C(=N)N)cc1)O2` (configuration not stated), for which the IC50 in assay [1] and in assay [2] was over 100 µM throughout. Besides, in assay [3], affinity was put at a Ki of 9.8 µM.

Consider `CN1CC(C)(COc2ccc(C(=N)N)cc2)Oc2cc(N(Cc3cc(F)cc(F)c3)C(=O)C(=O)O)ccc21` (configuration not stated), for which the IC50 in assay [1] is 31 µM; in assay [2] it was over 100 µM. This molecule had a Ki in assay [3] of 1.6 µM.

As for `CCOC(=O)CN(Cc1cccc(F)c1)c1ccc2c(c1)N(C)CC(C)(COc1ccc(C(=N)N)cc1)O2` (configuration not stated), the IC50 in assay [1] and in assay [2] was over 100 µM in each case. In addition, the values for the Ki in assay [5] and in assay [3] were 0.8 µM and 6.8 µM, respectively.

For `CN1CC(C)(COc2ccc(C(=N)N)cc2)Oc2cc(N(CC(=O)O)Cc3ccc(F)c(F)c3)ccc21` (configuration not stated), the IC50 in assay [1] is 80 µM; in assay [2], over 100 µM. Also, the figures for the Ratio Ki in assay [4] and in assay [6] were 1.6 and 5.4, respectively. Besides, the Ki in assay [5] amounted to 0.81 µM; in assay [3], 4.4 µM.

Turning to `CCOC(=O)C(=O)N(Cc1cccc(F)c1)c1ccc2c(c1)N(C)CC(C)(COc1ccc(C(=N)N)cc1)O2` (configuration not stated), the IC50 in assay [1] and in assay [2] was over 100 µM throughout. For the same molecule, the Ki in assay [3] amounted to 4.9 µM.

Regarding `CCOC(=O)CN(Cc1ccc(F)c(F)c1)c1ccc2c(c1)OC(C)(COc1ccc(C(=N)N)cc1)CN2C` (configuration not stated), the IC50 in assay [1] and in assay [2] was over 100 µM in each case. The molecule also gave a Ki in assay [3] of 1.5 µM.

With `CN1CC(C)(COc2ccc(C(=N)N)cc2)Oc2cc(N(Cc3cccc(F)c3)C(=O)C(=O)O)ccc21` (configuration not stated), the IC50 in assay [1] was 33 µM; in assay [2], over 100 µM. Moreover, in assay [3], the affinity corresponds to a Ki of 4.1 µM.

For `CN1CC(C)(COc2ccc(C(=N)N)cc2)Oc2ccc(N(Cc3ccc(F)cc3)C(=O)C(=O)O)cc21` (configuration not stated), the IC50 is 1.8 µM in assay [1] and over 100 µM in assay [2]. The same molecule gave a Ki in assay [3] of 16.3 µM.

`CN1CC(C)(COc2ccc(C(=N)N)cc2)Oc2cc(N(CC(=O)O)Cc3ccc(F)cc3)ccc21` (configuration not stated): the IC50 in assay [1] is 49 µM; in assay [2] it was over 100 µM. The Ki was 0.24 µM in assay [5] and 5.6 µM in assay [3].

Take `CCOC(=O)C(=O)N(Cc1ccc(F)cc1)c1ccc2c(c1)OC(C)(COc1ccc(C(=N)N)cc1)CN2C` (configuration not stated): the IC50 in assay [1] and in assay [2] was over 100 µM throughout. Besides, the Ki is 0.023 µM in assay [5] and 2.83 µM in assay [3].

The term IC50 denotes the point on the concentration scale where inhibition reaches its midpoint. Lower therefore signals greater potency in that assay. What is called Ki is the dissociation constant of the complex between target and ligand, obtained from inhibition or displacement. Higher therefore signals weaker binding.
